Assay results published in ChEMBL document CHEMBL3997800, “Discovery of Multitarget Agents Active as Broad-Spectrum Antivirals and Correctors of Cystic Fibrosis Transmembrane Conductance Regulator for Associated Pulmonary Diseases” (J Med Chem, 2017).
Calls of active or inactive are those of the source. The rule behind the calls is not given here.

Columns and labels:
Enterovirus A71 [1] = assay: Antiviral activity against Enterovirus 71 TW/96016/08 clinical isolates incubated for 2 to 3 days; format: functional; settings: Enterovirus A
Poliovirus 1 = assay: Antiviral activity against Poliovirus 1 after 2 to 3 days by cell based MTS assay; format: functional; settings: Enterovirus C
Summary of the method: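 Vero cells seeded at 20 000/well in MEM with 2% FCS. Three 8-step 1:5 dilution series from 100 μM, then virus, then cells; 2–3 days until maximal CPE. Read-out: 5% MTS for 1.5 h at 37°C, absorbance at 498 nm, expressed as % of untreated controls. EC50 taken as the median of 3 dose-response curves.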

Enterovirus A71 [2] = assay: Antiviral activity against Enterovirus 71 H08300 461#812 clinical isolates incubated for 2 to 3 days; format: functional; settings: Enterovirus A
Enterovirus A71 [3] = assay: Antiviral activity against Enterovirus 71 11316 clinical isolates incubated for 2 to 3 days; format: functional; settings: Enterovirus A
[4] = Inhibition of full length recombinant His6-tagged PI4K3beta (unknown origin) expressed in Sf9 insect cells using PI : PS as substrate in presence of [gamma-33P]-ATP by scintillation counting method; design: species or system Homo sapiens; settings: read-out: IC50
[5] = Cytotoxicity against human RD cells assessed as change in cell morphology by microscopic method; format: cell-based
Summary of the method: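 Uninfected, compound-treated RD cells were inspected by microscope. CC50 was taken from microscopically detectable alteration of cell morphology.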

[6] = Selectivity index, ratio of CC50 for human RD cells to EC50 for Enterovirus 71; format: toxicity; settings: read-out: Ratio CC50/EC50
Summary of the method: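 SI is CC50/EC50. CC50 is from the MTS assay on uninfected RD cells and EC50 from the EV71 CPE-reduction assay, both medians of three dose-response curves run in parallel.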

[7] = Selectivity index, ratio of CC50 for human RD cells assessed as change in cell morphology to EC50 for Enterovirus 71; format: toxicity; settings: read-out: Ratio CC50/EC50
Summary of the method: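 SI is CC50/EC50. CC50 is from microscopically detected morphology change in uninfected RD cells and EC50 from the EV71 CPE-reduction assay in RD cells.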

Coxsackievirus B3 = assay: Antiviral activity against Coxsackievirus B3 after 2 to 3 days by cell based MTS assay; format: functional; settings: Enterovirus B
Echovirus E11 = assay: Antiviral activity against Echovirus 11 after 2 to 3 days; format: functional; settings: Enterovirus B
rhinovirus B14 = assay: Antiviral activity against Rhinovirus 14 after 2 to 3 days by cell based MTS assay; format: functional; settings: Rhinovirus B; read-out: EC50
[8] = target: PI3-kinase p110-alpha/p85-alpha (Homo sapiens) (UniProt P27986+P42336); assay: Inhibition of full length recombinant human N-terminal His6-tagged PI3Kalpha (1 to 1068 residues)/full length human N-terminal myc-tagged P85alpha (1 to 724 residues) expressed in Sf9 insect cells assessed as residual activity at 100 uM using PI : PS as substrate in presence of [gamma-33P]-ATP by scintillation counting method relative to control
[9] = target: Proto-oncogene tyrosine-protein kinase Src (Homo sapiens) (UniProt P12931); assay: Inhibition of full-length recombinant human N-terminal GST-tagged SRC expressed in Escherichia coli assessed as residual activity at 100 uM using KVEKIGEGTYGVVYK-amide as substrate by ADP-Glo bioluminescence assay relative to control relative to control
Sequence of Proto-oncogene tyrosine-protein kinase Src (Homo sapiens) (P12931 2-536 limits assumed): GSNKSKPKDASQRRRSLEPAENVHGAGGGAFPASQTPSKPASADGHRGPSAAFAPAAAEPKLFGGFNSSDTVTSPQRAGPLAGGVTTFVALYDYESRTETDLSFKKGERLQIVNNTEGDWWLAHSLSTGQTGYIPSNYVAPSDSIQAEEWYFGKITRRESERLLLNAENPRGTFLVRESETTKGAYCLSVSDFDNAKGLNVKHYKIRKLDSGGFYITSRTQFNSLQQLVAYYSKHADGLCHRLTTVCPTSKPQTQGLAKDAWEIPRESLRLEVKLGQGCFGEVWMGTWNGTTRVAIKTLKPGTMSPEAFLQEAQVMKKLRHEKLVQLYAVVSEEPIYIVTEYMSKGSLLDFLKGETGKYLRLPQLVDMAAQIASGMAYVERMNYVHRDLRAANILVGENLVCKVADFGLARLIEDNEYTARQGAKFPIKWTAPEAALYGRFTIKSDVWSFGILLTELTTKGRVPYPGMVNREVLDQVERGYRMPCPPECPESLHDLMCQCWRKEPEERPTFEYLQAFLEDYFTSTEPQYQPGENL
Summary of the method: (§1)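 Kinase reactions followed manufacturer's instructions with 10-50 ng enzyme, in 10 µL for 10 min at 30 °C; NP-40 or BSA added for some kinases. Compound at 100 µM. Residual activity is the mean of two independent replicates.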

[10] = target: Tyrosine-protein kinase HCK (Homo sapiens) (UniProt P08631); assay: Inhibition of full-length recombinant human HCK assessed as residual activity at 100 uM using poly(Glu,Tyr)4:1 as substrate by ADP-Glo bioluminescence assay relative to control relative to control; summary of the method: as §1
Sequence of Tyrosine-protein kinase HCK (Homo sapiens) (P08631 2-526 limits assumed): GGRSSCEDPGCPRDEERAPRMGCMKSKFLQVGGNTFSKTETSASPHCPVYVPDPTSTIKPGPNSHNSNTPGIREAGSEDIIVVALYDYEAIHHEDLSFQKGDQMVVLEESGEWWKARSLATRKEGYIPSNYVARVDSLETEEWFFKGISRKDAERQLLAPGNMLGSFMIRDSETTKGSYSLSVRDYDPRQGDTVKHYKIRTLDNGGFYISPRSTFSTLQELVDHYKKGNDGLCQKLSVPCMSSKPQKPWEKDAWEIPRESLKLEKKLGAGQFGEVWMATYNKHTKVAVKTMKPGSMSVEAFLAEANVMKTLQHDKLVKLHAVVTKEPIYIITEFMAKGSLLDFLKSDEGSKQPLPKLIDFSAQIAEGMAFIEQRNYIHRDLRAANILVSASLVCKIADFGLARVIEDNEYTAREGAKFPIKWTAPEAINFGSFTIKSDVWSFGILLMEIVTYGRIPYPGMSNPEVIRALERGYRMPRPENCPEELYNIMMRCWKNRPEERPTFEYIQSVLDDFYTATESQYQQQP

[11] = target: Focal adhesion kinase 1 (Homo sapiens) (UniProt Q05397); assay: Inhibition of […] recombinant human FAK (393 to 698 residues) expressed in baculovirus infected sf9 cells assessed as residual activity at 100 uM using poly(Glu,Tyr)4:1 as substrate by ADP-Glo bioluminescence assay relative to control relative to control; summary of the method: as §1
Sequence of Focal adhesion kinase 1 (Homo sapiens) (Q05397 2-1052 limits assumed): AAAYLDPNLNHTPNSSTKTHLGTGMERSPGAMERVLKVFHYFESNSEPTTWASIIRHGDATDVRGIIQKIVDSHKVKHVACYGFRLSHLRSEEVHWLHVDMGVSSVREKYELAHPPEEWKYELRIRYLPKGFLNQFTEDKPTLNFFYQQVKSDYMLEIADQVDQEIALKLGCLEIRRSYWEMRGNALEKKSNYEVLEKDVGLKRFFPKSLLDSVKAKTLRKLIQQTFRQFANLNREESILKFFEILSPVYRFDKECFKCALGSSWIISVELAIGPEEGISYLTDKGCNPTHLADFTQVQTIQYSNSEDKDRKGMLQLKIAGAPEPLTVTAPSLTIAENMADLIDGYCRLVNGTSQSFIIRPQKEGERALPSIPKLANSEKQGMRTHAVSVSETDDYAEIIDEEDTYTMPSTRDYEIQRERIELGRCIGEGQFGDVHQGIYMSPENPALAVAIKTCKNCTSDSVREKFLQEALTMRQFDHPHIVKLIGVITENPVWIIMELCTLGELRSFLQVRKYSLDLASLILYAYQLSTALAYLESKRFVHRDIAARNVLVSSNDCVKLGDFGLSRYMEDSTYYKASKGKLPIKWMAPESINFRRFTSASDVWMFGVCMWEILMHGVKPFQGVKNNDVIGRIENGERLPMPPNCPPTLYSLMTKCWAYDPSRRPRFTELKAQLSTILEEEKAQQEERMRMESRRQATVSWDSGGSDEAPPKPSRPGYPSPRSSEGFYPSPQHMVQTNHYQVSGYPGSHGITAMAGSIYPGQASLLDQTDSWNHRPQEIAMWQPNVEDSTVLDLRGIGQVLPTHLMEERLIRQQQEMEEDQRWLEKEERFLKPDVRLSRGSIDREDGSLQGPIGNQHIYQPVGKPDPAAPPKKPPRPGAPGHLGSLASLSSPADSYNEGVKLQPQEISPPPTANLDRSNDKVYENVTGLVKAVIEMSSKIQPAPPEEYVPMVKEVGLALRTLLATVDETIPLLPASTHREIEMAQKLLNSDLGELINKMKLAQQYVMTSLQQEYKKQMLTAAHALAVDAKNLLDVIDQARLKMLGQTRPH

[12] = target: Dual specificity tyrosine-phosphorylation-regulated kinase 1A (Homo sapiens) (UniProt Q13627); assay: Inhibition of human DYRK1A assessed as residual activity at 100 uM by ADP-Glo bioluminescence assay relative to control relative to control; summary of the method: as §1
[13] = target: Tyrosine-protein kinase ABL1 (Homo sapiens) (UniProt P00519); assay: Inhibition of full length ABL (unknown origin) assessed as residual activity at 100 uM by ADP-Glo bioluminescence assay relative to control relative to control; summary of the method: as §1
Sequence of Tyrosine-protein kinase ABL1 (Homo sapiens) (P00519 whole entry, the tested form may be a part): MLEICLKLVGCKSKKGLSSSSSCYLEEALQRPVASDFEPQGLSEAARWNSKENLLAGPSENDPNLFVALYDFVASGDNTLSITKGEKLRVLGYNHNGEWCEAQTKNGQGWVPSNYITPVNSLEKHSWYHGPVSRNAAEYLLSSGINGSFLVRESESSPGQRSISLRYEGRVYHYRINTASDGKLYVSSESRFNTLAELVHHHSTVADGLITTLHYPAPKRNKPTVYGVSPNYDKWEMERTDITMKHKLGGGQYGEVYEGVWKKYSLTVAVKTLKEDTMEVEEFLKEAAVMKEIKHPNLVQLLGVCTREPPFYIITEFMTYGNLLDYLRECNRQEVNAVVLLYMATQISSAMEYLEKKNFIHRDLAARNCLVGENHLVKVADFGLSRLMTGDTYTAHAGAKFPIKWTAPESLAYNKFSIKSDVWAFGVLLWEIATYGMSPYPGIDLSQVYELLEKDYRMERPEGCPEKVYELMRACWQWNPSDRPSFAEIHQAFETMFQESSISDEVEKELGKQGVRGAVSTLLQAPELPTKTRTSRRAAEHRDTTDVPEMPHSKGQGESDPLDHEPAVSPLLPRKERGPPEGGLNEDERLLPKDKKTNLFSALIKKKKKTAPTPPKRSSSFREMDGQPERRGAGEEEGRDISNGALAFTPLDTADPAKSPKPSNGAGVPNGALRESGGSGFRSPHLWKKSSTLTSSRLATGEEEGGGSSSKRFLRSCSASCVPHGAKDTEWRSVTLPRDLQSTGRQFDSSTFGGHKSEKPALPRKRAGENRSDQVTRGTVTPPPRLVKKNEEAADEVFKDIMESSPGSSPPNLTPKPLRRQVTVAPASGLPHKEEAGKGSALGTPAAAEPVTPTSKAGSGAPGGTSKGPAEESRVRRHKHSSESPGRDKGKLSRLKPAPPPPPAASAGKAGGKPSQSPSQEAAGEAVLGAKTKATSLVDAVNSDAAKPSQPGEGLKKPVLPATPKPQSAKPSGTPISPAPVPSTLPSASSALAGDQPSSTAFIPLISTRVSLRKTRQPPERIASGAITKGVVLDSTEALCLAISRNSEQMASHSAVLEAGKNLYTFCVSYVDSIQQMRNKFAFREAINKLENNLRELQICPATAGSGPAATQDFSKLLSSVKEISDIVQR

[14] = target: Receptor-type tyrosine-protein kinase FLT3 (Homo sapiens) (UniProt P36888); assay: Inhibition of recombinant human N-terminal GST-tagged FLT3 (571 to 993 residues) expressed in baculovirus infected sf9 cells assessed as residual activity using myelin basic protein as substrate at 100 uM by ADP-Glo bioluminescence assay relative to control relative to control; summary of the method: as §1
[15] = target: CDK2/Cyclin A2 (Homo sapiens) (UniProt P24941+P20248); assay: Inhibition of full-length recombinant human N-terminal GST-tagged CDK2/cyclin A2 expressed in baculovirus infected sf9 cells assessed as residual activity at 100 uM using histone H1 as substrate by ADP-Glo bioluminescence assay relative to control relative to control; summary of the method: as §1
[16] = target: CDK9/cyclin T1 (Homo sapiens) (UniProt O60563+P50750); assay: Inhibition of CDK9/cyclin T1 (unknown origin) assessed as residual activity at 100 uM by ADP-Glo bioluminescence assay relative to control relative to control; format: protein-complex assay; summary of the method: as §1
[17] = target: CDK9/Cyclin K (Homo sapiens) (UniProt P50750+O75909); assay: Inhibition of full-length recombinant human N-terminal GST-tagged CDK9/cyclin K expressed in baculovirus infected sf9 cells assessed as residual activity at 100 uM using KTFCGTPEYLAPEVRREPRILSEEEQEMFRDFDYIADWC as substrate by ADP-Glo bioluminescence assay relative to control relative to control; summary of the method: as §1
[18] = target: CDK6/cyclin D1 (Homo sapiens) (UniProt P24385+Q00534); assay: Inhibition of CDK6/cyclin D1 (unknown origin) assessed as residual activity at 100 uM by ADP-Glo bioluminescence assay relative to control relative to control; format: protein-complex assay; summary of the method: as §1
[19] = target: Serine/threonine-protein kinase pim-1 (Homo sapiens) (UniProt P11309); assay: Inhibition of recombinant human N-terminal GST-tagged pim1 expressed in baculovirus infected sf9 cells assessed as residual activity using KRRRLASLR as substrate at 100 uM by ADP-Glo bioluminescence assay relative to control relative to control; summary of the method: as §1
Sequence of Serine/threonine-protein kinase pim-1 (Homo sapiens) (P11309 whole entry, looked up): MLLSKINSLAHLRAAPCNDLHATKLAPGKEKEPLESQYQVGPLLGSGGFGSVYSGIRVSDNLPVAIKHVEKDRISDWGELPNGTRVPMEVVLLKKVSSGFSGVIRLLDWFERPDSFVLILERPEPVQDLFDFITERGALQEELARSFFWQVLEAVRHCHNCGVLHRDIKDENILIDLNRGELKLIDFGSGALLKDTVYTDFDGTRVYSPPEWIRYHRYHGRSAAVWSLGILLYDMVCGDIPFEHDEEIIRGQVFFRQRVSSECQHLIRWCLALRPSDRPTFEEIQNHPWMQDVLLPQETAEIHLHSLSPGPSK

[20] = system: Cystic fibrosis transmembrane conductance regulator (Homo sapiens), P13569 [F508del]; assay: Corrector activity at CFTR F508 deletion mutant (unknown origin) expressed in HEK293 cells assessed as increase in steady-state level of F508 deletion mutant at plasma membrane at 10 uM preincubated for 24 hrs followed by compound washout by pHTomato dye based fluorescence imaging method; format: cell-based
Sequence of Cystic fibrosis transmembrane conductance regulator (Homo sapiens), P13569 [F508del] (P13569 as listed by the source): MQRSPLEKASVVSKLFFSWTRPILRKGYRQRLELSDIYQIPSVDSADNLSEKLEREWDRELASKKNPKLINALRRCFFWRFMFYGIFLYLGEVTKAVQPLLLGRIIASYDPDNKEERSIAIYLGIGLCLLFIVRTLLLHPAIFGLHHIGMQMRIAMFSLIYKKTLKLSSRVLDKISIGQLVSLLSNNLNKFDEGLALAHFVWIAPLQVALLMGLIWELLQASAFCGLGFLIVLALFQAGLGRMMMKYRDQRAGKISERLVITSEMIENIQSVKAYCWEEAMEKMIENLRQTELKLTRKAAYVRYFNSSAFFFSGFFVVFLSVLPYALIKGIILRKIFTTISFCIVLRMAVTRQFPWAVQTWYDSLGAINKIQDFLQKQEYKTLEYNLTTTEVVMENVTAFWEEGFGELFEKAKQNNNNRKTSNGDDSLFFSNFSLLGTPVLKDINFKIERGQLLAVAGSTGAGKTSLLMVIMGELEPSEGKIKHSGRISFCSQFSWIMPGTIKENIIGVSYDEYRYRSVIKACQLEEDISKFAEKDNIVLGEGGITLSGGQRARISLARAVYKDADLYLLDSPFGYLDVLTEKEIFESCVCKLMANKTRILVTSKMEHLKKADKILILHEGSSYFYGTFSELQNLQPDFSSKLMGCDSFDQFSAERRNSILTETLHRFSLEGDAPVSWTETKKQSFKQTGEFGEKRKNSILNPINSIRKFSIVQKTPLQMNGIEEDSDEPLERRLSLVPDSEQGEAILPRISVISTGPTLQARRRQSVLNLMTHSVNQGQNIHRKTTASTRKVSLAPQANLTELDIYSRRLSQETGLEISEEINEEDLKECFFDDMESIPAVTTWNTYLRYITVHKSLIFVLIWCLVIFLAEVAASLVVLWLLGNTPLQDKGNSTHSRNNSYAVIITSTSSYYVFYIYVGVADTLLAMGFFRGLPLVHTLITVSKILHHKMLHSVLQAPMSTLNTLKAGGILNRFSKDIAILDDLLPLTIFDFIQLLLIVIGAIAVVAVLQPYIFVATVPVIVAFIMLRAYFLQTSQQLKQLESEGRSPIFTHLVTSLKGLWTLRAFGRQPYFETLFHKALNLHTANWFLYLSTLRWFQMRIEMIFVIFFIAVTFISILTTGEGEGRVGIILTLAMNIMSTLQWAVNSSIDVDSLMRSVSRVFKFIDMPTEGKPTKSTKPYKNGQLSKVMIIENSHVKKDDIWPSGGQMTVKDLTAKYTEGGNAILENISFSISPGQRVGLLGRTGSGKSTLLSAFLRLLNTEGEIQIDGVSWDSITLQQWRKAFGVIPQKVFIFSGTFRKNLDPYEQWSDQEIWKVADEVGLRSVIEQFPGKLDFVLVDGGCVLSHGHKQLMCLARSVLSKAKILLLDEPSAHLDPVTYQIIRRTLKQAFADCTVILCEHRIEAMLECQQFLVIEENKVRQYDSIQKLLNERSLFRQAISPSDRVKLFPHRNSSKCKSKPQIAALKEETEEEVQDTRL
Summary of the method: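 HEK293 cells were transiently transfected (Lipofectamine 2000) with F508del-CFTR-pHTomato plus co-expressed soluble eGFP, then kept 24 h at 37 °C. Next, 24 h at 30 °C with 10 μM drug. Imaging in pH 7.4 HEPES buffer, then extracellular pH shifted to ~6.5 (MES) and ~8.8 (Tris). The eGFP-normalized fluorescence rise (ΔF) estimates membrane CFTR.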

`CC(=O)c1cccc(Nc2nc(-c3sc(NC(=O)OC(C)(C)C)nc3C)cs2)c1` showed an EC50 (Enterovirus A71 [1]) of 21 µM, an EC50 (Poliovirus 1) of 13.3 µM and an EC50 (Enterovirus A71 [2]) of 0.97 µM. For the same molecule, the EC50 (Enterovirus A71 [3]) was < 1.39 µM, the IC50 [4] was 4.67 µM and the CC50 [5] was 101 µM. The selectivity ratio [6] was 29.7, the selectivity ratio [7] was 71.1 and the EC50 (Coxsackievirus B3) was 2.74 µM. The EC50 (Echovirus E11) was 2.93 µM, the EC50 (rhinovirus B14) was > 232 µM and the Activity [8] was 64%. For the same molecule, the Activity [9] was 32%, the Activity [10] was 100% and the Activity [11] was 82%. The Activity [12] was 88%, the Activity [13] was 53% and the Activity [14] was 59%. It also gave an Activity [15] of 62%, an Activity [16] of 57% and an Activity [17] of 49%. The Activity [18] was 25%, the Activity [19] was 70% and the Activity [20] was “Active”.
